Published values collected from several papers.
Lines come from different studies, so protocols differ.
Target: Platelet-derived growth factor receptor beta (PDGFRB, Homo sapiens, UniProt P09619)

Compound | assay | setting | measurement | result
Cc1ccc(C(=O)Nc2ccc(CN3CCN(C)CC3)c(C(F)(F)F)c2)cc1C#Cc1cnc2cccnn12 | enzyme activity, inhibitor | 23.5 nM | remaining activity | 1.6%
N#CCCc1ccc2c(c1)-c1[nH]c3ccc([N+](=O)[O-])cc3c1CC(=O)N2 | cell-free assay | 0.5 µM | remaining signal | 83.9%
NS(=O)(=O)c1cc(NC(=O)Cc2ccccc2)ccc1Oc1cccc(Cl)c1 | cell-free assay, competition with immobilised ligand | 1 µM | remaining binding | 76%
Cc1[nH]c(/C=C2\C(=O)Nc3ccc(F)cc32)c(C)c1C(=O)N[C@H]1CCN(C(=O)N(C)C)C1 | enzyme activity, inhibitor | 0.1 µM | remaining activity | 97%
O=c1nc(-c2ccccn2)sc2ccccc12 | cell-free assay, competition with immobilised ligand | 1 µM | remaining binding | 83%
Cc1ccc(NC(=O)c2ccc(C)c(C(F)(F)F)c2)cc1C#Cc1nn(C2CCC(O)CC2)c2ncnc(N)c12 (stereo not shown) | cell-free assay | 10 µM | remaining signal | 87%
CCCOc1ccc(OC)c(F)c1C(=O)c1ccc(C(=O)N[C@@H]2CNC[C@H]2NC(=O)c2ccc3[nH]ncc3c2)cc1 | enzyme activity, inhibitor | 10 µM | remaining activity | 74%
O=C(Nc1ccc(Oc2ccc(F)cc2)cc1)N1CCc2ncccc2[C@H]1c1ccc(F)cc1 | cell-free assay, competition with immobilised ligand | 1 µM | remaining binding | 100%
O=C(Nc1cnn(-c2csc(C(=O)NC3COC3)c2)c1)Nc1ccccc1Cl | enzyme activity, inhibitor | 5 µM | remaining activity | 107%
CS(=O)(=O)N1CCCC(NC(=O)[C@H](CCC2CCCCC2)NC(=O)c2ccc(CNc3ncnc4c3nnn4-c3ccccc3)cc2)C1 (stereo partly shown) | cell-free assay, competition with immobilised ligand | 0.1 µM | remaining binding | 86%
COc1cc2ncnc(Nc3ccc(Oc4ccccc4)cc3C)c2cc1OC | enzyme activity, inhibitor | 1 µM | inhibition | 2%
CCN(CC)CCNC(=O)c1c(C)[nH]c(/C=C2\C(=O)Nc3ccc(F)cc32)c1C | cell-free assay | 0.5 µM | remaining signal | 17.6%
Cn1nc(C(=O)NCc2ccc(C(=O)O)cc2)cc1-c1ccc2[nH]ccc2c1 | cell-free assay, competition with immobilised ligand | 0.1 µM | remaining binding | 96%
CNC(=O)c1cc(Oc2ccc(NC(=O)Nc3ccc(Cl)c(C(F)(F)F)c3)cc2)ccn1 | cell-free assay | 0.5 µM | remaining signal | 12%
Fc1cccc(-n2cnc3c(NCc4nc5c(F)c(F)ccc5[nH]4)nc(N4CCOCC4)nc32)c1 | binding, competition with immobilised ligand | 10 µM | binding vs control | 91%
O=c1cc(-c2cccc3c2Sc2ccccc2S3)oc(N2CCOCC2)c1 | enzyme activity, inhibitor | 0.5 µM | remaining activity | 102%
Cc1ccc(Nc2nccc(N(C)c3ccc4c(C)n(C)nc4c3)n2)cc1S(N)(=O)=O | enzyme activity, inhibitor | 0.3 µM | inhibition | 64%
Cn1cc(Cl)c2c(Oc3c(F)cc(Nc4cc(Cl)nc(N)n4)cc3F)ccnc21 | cell-free assay, competition with immobilised ligand | 0.1 µM | remaining binding | 96%
O=C1NC(=O)c2cc(Nc3ccc(F)cc3)c(Nc3ccc(F)cc3)cc21 | cell-free assay | 0.5 µM | remaining signal | 93.9%
